# Source: PubChem
# The list is not random: actives were taken first. Their share in the collection is about 3.1%.
# Tb hexokinase: T. brucei hexokinase 1 inhibition; 0.11% of 220,000 active; AID 1430; inhibition, % at 10 µM; recombinant TbHK1, G6PDH-coupled NADH A340;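 active = inhibition of 50% or more in the single-dose primary screen; inactive = inhibition below 50%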
# HSP90 inh: blocks HSP90-mediated luciferase refolding in reticulocyte lysate; Rabbit reticulocyte lysate, luciferase refolding luminescence, 3 h; inhibition, % at 5.6 µM; 0.91% of 290,000 active;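 active = inhibition above the screen-wide mean plus 3 SD, computed separately per campaign, cut at about 16% in these data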;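 also: 0% = DMSO wells and 100% = 60 µM geldanamycin wells; inhibitors lower the luminescence because luciferase stays unfolded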
# Hsp70 activator: transcriptional activators of Hsp70 | HeLa Hsp70 promoter luciferase reporter, luminescence; scaled: vehicle 0, proteasome-inhibitor control 100% | activation, % at 10 µM | 0.04% of 200,000 active | AID 1203;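 active = activation above the mean across all tested compounds plus 3 SD, cutoff set per campaign, cut at about 5.5% in these data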;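 also: 100% = MG132 at 30 µM as the positive control and 0% = DMSO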
# HKDC1 inhibitor: inhibitors of human hexokinase HKDC1; recombinant HKDC1, G6PDH/diaphorase resazurin coupled fluorescence; inhibition, % at 20 µM; AID 493160; 0.16% of 340,000 active;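 active = inhibition above about 35% when tested at 20 µM, limit read from the data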;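 also: plate controls were DMSO wells with enzyme for no effect and DMSO wells lacking enzyme for full effect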
#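 Material – in-house recombinant HK5 (HKDC1) enzyme · Quantity – HKDC1 at 5 µg/mL · Buffer or medium – pH 8.0 Tris buffer with 10 mM MgCl2 · Reagent – glucose with 1 mM ATP · Dosing – single 20 µM dose · Times – reaction time 90 min, room temperature, protected from light · Technique – resorufin fluorescence at 613 nm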
# HSF1 activator: increases HSF-1 driven luciferase reporter signal. 1.7% of 300,000 active. NIH3T3-HGL HSF-1 luciferase reporter, MG132, 8 h; 100% = twice DMSO control signal. activation, % at 9 µM;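 active = mean replicate activation of at least 50% with a set share of replicates each reaching 50%; inconclusive = only one of those two conditions met; inactive = mean below 50% and too few replicates reaching it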;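 also: 0% = median of the neutral control wells and 100% = twice that signal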
# HSF1 inh: HSF1 inhibition; AID 2098; activity change, negative = inhibition, % at 7.5 µM (by protocol); NIH3T3-HGL HSE-luciferase, MG132-induced, luminescence 8 h; active compounds read low; 0.77% of 300,000 active;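 active = more than half of replicate wells show activity change below -50%, luminescence cut by over half; inconclusive = some wells, but at most half, below -50%; inactive = no replicate well below -50%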;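 also: luciferase reports HSF-1 transcriptional activity via heat shock element; 0% = median of DMSO wells and -100% = zero luminescence signal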
# * hit, by the source's call; u = inconclusive; x = not tested or not shown.
SMILES,Tb hexokinase,HSP90 inh,Hsp70 activator,HKDC1 inhibitor,HSF1 activator,HSF1 inh
O=C(O)CSc1ccccc1C(=O)O,-2,0,0,2,-94,-92*
c1ccc(-c2nnc(-c3ccccc3)o2)cc1,5,-1,0,2,47,22
CCCc1ccc(-c2cc(C(=O)NN3CCOCC3)c3ccccc3n2)cc1,-19,-4,0,-10,30,22
O=C(NN1C(=O)/C(=C/C=C/c2ccco2)SC1=S)c1ccccc1O,63*,2,x,19,6,-1
O=C(Nc1ccc2sccc2c1)c1ccc(Cl)s1,1,-4,0,8,72*,34
Cc1ccc(/C=C/c2nnc(-c3ccccc3)o2)cc1,-3,-1,0,-11,55*,19
O=C(Nc1cccc(Br)c1)c1cc2ccccc2o1,13,2,0,-5,86*,56
Cc1ccc(C(=O)Cc2cc3ccccc3oc2=O)c(C)c1,x,7,x,-1,85*,59
O=S(=O)(c1ccc(Cl)c(Cl)c1)c1snnc1-c1ccccc1,9,3,0,25,431*,296
O=C1CSC(c2cn(-c3ccccc3)nc2-c2ccc3c(c2)OCCO3)N1CCN1CCOCC1 (centres undefined),-7,3,0,-8,58*,14
CC(=O)Nc1nnc(SCC(=O)c2ccc(F)cc2)s1,3,2,0,-4,104*,92
C/C(=N\NS(=O)(=O)c1ccc([N+](=O)[O-])cc1)c1c[nH]c2ccccc12,x,-2,x,-1,-3,-7
Cc1cc(-c2ccccc2)c2ccc(NC(=O)C(C)(C)C)nc2n1,x,3,x,10,-70,-62*
Cc1c(C(=O)OC(C)C)sc(NC(=O)c2cnccn2)c1C(=O)OC(C)C,x,x,x,0,x,x
CCOC(=O)C1CCN(C(=O)CCCn2nc(CC)n3c(cc4occc43)c2=O)CC1,x,3,x,-3,-14,-1
CCC(Sc1nc2n[nH]c(C)c2c(=N)n1-c1ccc(C)c(Cl)c1)C(=O)N1CCOCC1 (centres undefined),-8,1,0,4,56*,17
O=C(Cc1ccc(F)cc1)OCC(=O)c1cc2ccccc2o1,-2,16*,0,-6,-3,-3
COc1ccc2cc(CN(Cc3ccco3)C(=S)NCC3CCCO3)c(=O)[nH]c2c1 (centres undefined),-23,-2,0,-5,55*,25
COc1cccc(C(c2sc3nc(C)nn3c2O)N2CCN(C(=O)c3ccco3)CC2)c1 (centres undefined),-5,1,0,-4,-88,-85*
O=C1c2cccnc2Oc2ccc(Cl)cc2N1Cc1ccc(F)cc1,1,3,0,-8,-84,-79*
COc1ccc(-c2nc(C#N)c(N3CCCCC3)o2)cc1,x,-6,x,2,74*,20
CCCCC1(Br)C(=O)N(c2ccccc2)N(c2ccccc2)C1=O,x,x,x,0,x,x
COc1cccc(-c2cc(=O)[nH][nH]2)c1,-2,15,0,-10,18,10
COC1(OC)C(/C=C/c2ccc(C)cc2)C(C#N)(C#N)C1(OC)OC (centres undefined),8,1,0,4,55*,52
CCOc1cc(N2CCOCC2)c(OCC)cc1NC(=O)COC(=O)c1ccccc1C,-4,1,0,6,-1,9
SMILES,Tb hexokinase,HSP90 inh,Hsp70 activator,HKDC1 inhibitor,HSF1 activator,HSF1 inh
CC(NC(=O)CSc1nc2ccccc2c(=O)[nH]1)c1ccccc1 (centres undefined),-2,-1,1,-2,14,11
Cc1ccnc(N=Cc2nc(-c3ccccc3Br)oc2O)c1,-2,0,0,2,27,19
Cc1c(-c2cccc(Cl)c2)nc2ccccc2c1C(=O)NC1CC1,x,-1,x,2,x,x
Cc1cc(=O)oc2cc(NC(=S)NNC(=O)c3c(Cl)cnn3C)ccc12,x,-1,x,-5,46,28
O=C(COC(=O)/C=C/c1cccc([N+](=O)[O-])c1)NCc1ccco1,2,2,0,5,200*,181
CCOC(=O)c1c(C)[nH]c(C)c1C(=O)CSc1nc2ccccc2n1CCC#N,-5,-7,-1,-7,-3,-5
O/N=C/c1ccc(OCc2ccccc2)c(Br)c1,32,0,0,-6,66*,47
